Target: T1, UniProt E1BM68
T1 sequence (whole entry): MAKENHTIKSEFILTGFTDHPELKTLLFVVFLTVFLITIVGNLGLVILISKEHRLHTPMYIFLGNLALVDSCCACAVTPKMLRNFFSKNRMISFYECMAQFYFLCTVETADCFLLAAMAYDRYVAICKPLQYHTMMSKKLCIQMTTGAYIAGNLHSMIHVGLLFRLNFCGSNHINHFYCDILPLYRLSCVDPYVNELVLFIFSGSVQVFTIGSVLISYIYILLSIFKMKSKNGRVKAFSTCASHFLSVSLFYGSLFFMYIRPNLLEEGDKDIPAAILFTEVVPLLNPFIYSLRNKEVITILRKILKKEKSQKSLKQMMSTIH
Details: stereoisomer not certain
Summary of the method: (§1)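 Values were gathered from published papers (main text and supplementary material), with extra details requested from the original authors when needed, and checked for typos and inconsistencies. Each receptor–molecule pair is called responsive (active) if the original authors judged the measured signal statistically different from baseline, and non-responsive (inactive) otherwise. Assay methods varied by source, often transient mammalian cell-line luciferase assays. Recorded details include cell line, G-protein, co-transfected protein and tags.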

Q: For `Cc1cnccn1`, which “odorant receptor agonist call” value is on record?
A: active

Q: Which “odorant receptor agonist call” value does the source give for `Cc1nccnc1C` here?
A: active

Q: Which “odorant receptor agonist call” value does the source give for `CC(=O)c1nccnc1C` here?
A: active

Q: For `COC1=C(C)OC(C)C1=O` (stereo not given), which “odorant receptor agonist call” value is on record?
A: inactive

Q: For `C=Cc1cnccn1`, which “odorant receptor agonist call” value is on record?
A: active

Q: Which “odorant receptor agonist call” value does the source give for `Cc1cncc(C)n1` here?
A: active

Q: How did the “odorant receptor agonist call” value turn out when `CCc1cnc(C)c(C)n1` was run?
A: inactive

Q: `CCc1nccnc1OC` was tested. Which “odorant receptor agonist call” value did it give?
A: active

Q: With `CCc1nccnc1C` as the compound, how does the “odorant receptor agonist call” value read?
A: active

Q: With `COc1nccnc1CC(C)C` as the compound, how does the “odorant receptor agonist call” value read?
A: active

Q: Which “odorant receptor agonist call” value does the source give for `Cc1cnc(C)c(C)n1` here?
A: active

Q: With `CC1=NC(C)C(C)S1` (stereo not given) as the compound, how does the “odorant receptor agonist call” value read?
A: active

Q: With `CC(=O)c1cnccn1` as the compound, how does the “odorant receptor agonist call” value read?
A: active

Q: How did the “odorant receptor agonist call” value turn out when `CC1CCc2nccnc21` (stereo not given) was run?
A: active

Target: T2, UniProt E9Q9Z6
T2 sequence (whole entry): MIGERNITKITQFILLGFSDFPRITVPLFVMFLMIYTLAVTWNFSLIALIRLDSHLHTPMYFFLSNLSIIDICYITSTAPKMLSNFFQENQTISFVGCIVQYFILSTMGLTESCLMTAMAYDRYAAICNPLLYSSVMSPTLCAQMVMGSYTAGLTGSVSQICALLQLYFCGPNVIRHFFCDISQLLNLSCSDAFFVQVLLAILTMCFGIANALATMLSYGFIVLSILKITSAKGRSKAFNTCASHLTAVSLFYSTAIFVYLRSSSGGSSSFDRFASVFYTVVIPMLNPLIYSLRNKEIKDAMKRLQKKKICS
Details: stereoisomer not certain
Summary of the method: as §1

Q: For `O=C1C=CCCCCCCCCCCCCO1`, which “odorant receptor agonist call” value is on record?
A: active

Q: For `CC1CCCCCCCCCCCC(=O)C1` (stereo not given), which “odorant receptor agonist call” value is on record?
A: active

Q: How did the “odorant receptor agonist call” value turn out when `CCCCCCCCCCCCCC(C)=O` was run?
A: active

Q: With `CC1CC=CCCCCCCCCC(=O)C1` (stereo not given) as the compound, how does the “odorant receptor agonist call” value read?
A: active

Q: With `O=C1CCCCCCCCCCCCCC1` as the compound, how does the “odorant receptor agonist call” value read?
A: active

Q: With `CCCCCCCC(=O)CCCCCCC` as the compound, how does the “odorant receptor agonist call” value read?
A: inactive

Q: How did the “odorant receptor agonist call” value turn out when `C1CCCCCCCCCCCCCC1` was run?
A: inactive

Q: `O=C1CCCCCC=CCCCCCCCCO1` was tested. Which “odorant receptor agonist call” value did it give?
A: inactive

Q: With `CC(=O)c1c(C)c([N+](=O)[O-])c(C(C)(C)C)c([N+](=O)[O-])c1C` as the compound, how does the “odorant receptor agonist call” value read?
A: active

Q: Which “odorant receptor agonist call” value does the source give for `O=C1CCCC=CCCCCCCCCCC1` here?
A: active

Q: With `CC1C(C)(C)C2=C(C(=O)CCC2)C1(C)C` (stereo not given) as the compound, how does the “odorant receptor agonist call” value read?
A: inactive

Q: With `O=C1CCCCCCCCCC1` as the compound, how does the “odorant receptor agonist call” value read?
A: inactive

Q: For `O=C1CCCCCCCCC1`, which “odorant receptor agonist call” value is on record?
A: inactive

Q: How did the “odorant receptor agonist call” value turn out when `CCC(=O)OCC(C)(C)OC(C)C1CCCC(C)(C)C1` (stereo not given) was run?
A: inactive

Q: Which “odorant receptor agonist call” value does the source give for `CC1CCCCCCCCCCCCC(=O)C1` (stereo not given) here?
A: active

Q: Which “odorant receptor agonist call” value does the source give for `OC1CCCCCCCCCCCCCC1` here?
A: active

Q: `O=C1CCCCCCC=CCCCCCCC1` was tested. Which “odorant receptor agonist call” value did it give?
A: active

Target: T3, UniProt E9QAT7
T3 sequence (whole entry): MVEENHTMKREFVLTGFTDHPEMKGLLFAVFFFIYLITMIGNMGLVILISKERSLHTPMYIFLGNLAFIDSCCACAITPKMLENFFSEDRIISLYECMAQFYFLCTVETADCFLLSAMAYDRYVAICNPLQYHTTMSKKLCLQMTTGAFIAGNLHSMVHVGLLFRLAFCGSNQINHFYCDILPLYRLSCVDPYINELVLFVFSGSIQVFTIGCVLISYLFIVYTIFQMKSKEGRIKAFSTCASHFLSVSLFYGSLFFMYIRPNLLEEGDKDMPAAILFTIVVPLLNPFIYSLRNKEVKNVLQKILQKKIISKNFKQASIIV
Details: stereoisomer not certain
Summary of the method: as §1

Q: How did the “odorant receptor agonist call” value turn out when `Cc1cnccn1` was run?
A: inactive

Q: For `Cc1nccnc1C`, which “odorant receptor agonist call” value is on record?
A: inactive

Q: Which “odorant receptor agonist call” value does the source give for `CC(=O)c1nccnc1C` here?
A: inactive

Q: With `COC1=C(C)OC(C)C1=O` (stereo not given) as the compound, how does the “odorant receptor agonist call” value read?
A: inactive

Q: For `C=Cc1cnccn1`, which “odorant receptor agonist call” value is on record?
A: inactive

Q: How did the “odorant receptor agonist call” value turn out when `Cc1cncc(C)n1` was run?
A: active

Q: `CCc1cnc(C)c(C)n1` was tested. Which “odorant receptor agonist call” value did it give?
A: active

Q: Which “odorant receptor agonist call” value does the source give for `CCc1nccnc1OC` here?
A: active

Q: With `CCc1nccnc1C` as the compound, how does the “odorant receptor agonist call” value read?
A: inactive

Q: With `COc1nccnc1CC(C)C` as the compound, how does the “odorant receptor agonist call” value read?
A: inactive

Q: With `Cc1cnc(C)c(C)n1` as the compound, how does the “odorant receptor agonist call” value read?
A: active

Q: With `CC1=NC(C)C(C)S1` (stereo not given) as the compound, how does the “odorant receptor agonist call” value read?
A: active

Q: With `CC(=O)c1cnccn1` as the compound, how does the “odorant receptor agonist call” value read?
A: inactive

Q: Which “odorant receptor agonist call” value does the source give for `CC1CCc2nccnc21` (stereo not given) here?
A: inactive

Reference: the M2OR odorant receptor database
